According to article PMC4774891 (Pharmaceutical research, 2015):

What was measured:
[1] = test system: A431 epidermoid carcinoma subcutaneous xenograft; test: Anticancer study in A431 subcutaneous xenograft model; assay type: in vivo, Nu/nu mice; conditions: 50 mg/kg daily orally, 4 weeks; vehicle control 6663.01 ±1113.23
[2] = Caco-2 permeability study; conditions: human, Caco-2, pH 5.8
VEGF = VEGF estimation by ELISA in serum and tumor lysates; assay type: in vivo, Nu/nu mice
A431 tumors = test: IHC analysis of A431 tumors; assay type: in vivo, Nu/nu mice; conditions: untreated control 34.00±6.26
In vitro drug release = assay type: physicochemical; conditions: PBS 1% Volpo pH 6.8, 37°C
Summary of the method: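 Equal drug amounts (free drug, spray-dried formulation, or physical mixture) suspended in 500 ml PBS with 1% Volpo, pH 6.8. USP type II paddle, 50 rpm, 37±0.5°C, followed over 48 h.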

[3] = free drug; cited from earlier work
[4] = Oral pharmacokinetic study; assay type: in vivo, Sprague Dawley rats; conditions: rat
Chronic toxicity = assay type: in vivo; conditions: 4 weeks daily oral
[5] = Sprague Dawley, plasma, po, 50 mg/kg

Molecule: lucifer yellow
- average permeability (paracellular control) (Caco-2 cell monolayers): < 0.15 ×10⁻⁶ cm/s

Molecule: COc1cc2ncnc(Nc3ccc(F)c(Cl)c3)c2cc1OCCCN1CCOCC1 [Gef free drug, Gefitinib]
- final tumor volume [1]: 3534.49±896.16 mm^3
- Papp A→B at 120 min, 100 μM [2]: 0.34 ± 0.09 ×10⁻⁶ cm/s
- VEGF level in serum (VEGF; serum, control 572.90±38.51): 336.40 ± 55.84 pg/mL
- VEGF level in tumor lysates (VEGF; tumor lysates, control 355.35± 49.93): 175.65±25.76 pg/mg protein
- cleaved caspase 3 positive apoptotic cells/field (A431 tumors): 145.33±28.44 cells/field
- drug released after 48 h (In vitro drug release): 16%
- aqueous solubility [3]: less than 1 mg/ml
- CL ([4]; 50 mg/kg orally): 1.9 ± 0.0408 mL/day/kg
- Vss ([4]; 50 mg/kg orally): 0.00045 ± 0.00022 L/kg
- maximum plasma concentration (approximate molar) ([4]; 50 mg/kg orally): approximately 0.55 μM
- AUC(0-inf) [4, 5]: 1340 ± 244 ng·h/mL
- Cmax [4, 5]: 248 ± 89.5 ng/mL
- MRT [4, 5]: 8.85 ± 1.83 h
- Tmax [4, 5]: 1.25 ± 0.25 h
- half-life [4, 5]: 7.46 ± 1.75 h
- body weight change (Chronic toxicity): no change in the body weights
